Test results: ChEMBL document CHEMBL3120060, “Synthesis, in vitro anticancer evaluation and in silico studies of novel imidazo[2,1-b]thiazole derivatives bearing pyrazole moieties” (2014)

How the values were obtained:
Assay type in all cases: functional
HCT-15 = assay: Cytotoxicity against human HCT15 cells assessed as cell growth at 10 uM after 48 hrs by SRB assay; conditions: HCT-15, 48 h, read-out: Activity
Procedure, shortened: (§1)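 NCI-60 single-dose screen. Cell lines grown in RPMI 1640 with 5% FBS and 2 mM L-glutamine, plated at 5000–40,000 cells/well according to doubling time, then preincubated 24 h at 37 °C in 5% CO2. Compounds dissolved in DMSO, tested at 10^-5 M for 48 h. Adherent cells fixed with cold TCA (10% final) and stained with 0.4% SRB in 1% acetic acid. Growth expressed as percent of untreated control.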

786-0 = assay: Cytotoxicity against human 786-0 cells assessed as cell growth at 10 uM after 48 hrs by SRB assay; conditions: 786-0, 48 h, read-out: Activity; procedure, shortened: as §1
IGROV-1 = assay: Cytotoxicity against human IGROV1 cells assessed as cell growth at 10 uM after 48 hrs by SRB assay; conditions: IGROV-1, 48 h, read-out: Activity; procedure, shortened: as §1
A549 = assay: Cytotoxicity against human A549 cells assessed as cell growth at 10 uM after 48 hrs by SRB assay; conditions: A549, 48 h, read-out: Activity; procedure, shortened: as §1
DU-145 = assay: Cytotoxicity against human DU145 cells assessed as cell growth at 10 uM after 48 hrs by SRB assay; conditions: DU-145, 48 h, read-out: Activity; procedure, shortened: as §1
RXF 393 = assay: Cytotoxicity against human RXF393 cells assessed as cell growth at 10 uM after 48 hrs by SRB assay; conditions: RXF 393, 48 h, read-out: Activity; procedure, shortened: as §1
[1] = Cytotoxicity against human UO31 cells assessed as cell growth at 10 uM after 48 hrs by SRB assay; conditions: UO-31, 48 h, read-out: Activity
Procedure, shortened: (§2)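 NCI-60 single-dose screen at 10^-5 M. Adherent lines are grown in RPMI 1640 with 5% FBS and 2 mM L-glutamine, seeded at 5000–40,000 cells/well by doubling time, and preincubated 24 h at 37 °C in 5% CO2. Drug is added from DMSO stock diluted in medium, then 48 h. Cells are fixed in cold TCA (final 10%) for 60 min and stained with 0.4% SRB in 1% acetic acid. Growth is expressed as % of untreated control using time-zero plates.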

NCI-H522 = assay: Cytotoxicity against human NCI-H522 cells assessed as cell growth at 10 uM after 48 hrs by SRB assay; conditions: NCI-H522, 48 h, read-out: Activity; procedure, shortened: as §1
A498 = assay: Cytotoxicity against human A498 cells assessed as cell growth at 10 uM after 48 hrs by SRB assay; conditions: A498, 48 h, read-out: Activity; procedure, shortened: as §1
[2] = Cytotoxicity against human OVCAR5 cells assessed as cell growth at 10 uM after 48 hrs by SRB assay; conditions: OVCAR-5, 48 h, read-out: Activity; procedure, shortened: as §1
MDA-MB-231 = assay: Cytotoxicity against human MDA-MB-231 cells assessed as cell growth at 10 uM after 48 hrs by SRB assay; conditions: MDA-MB-231, 48 h, read-out: Activity; procedure, shortened: as §1
SK-OV-3 = assay: Cytotoxicity against human SKOV3 cells assessed as cell growth at 10 uM after 48 hrs by SRB assay; conditions: SK-OV-3, 48 h, read-out: Activity; procedure, shortened: as §1
SK-MEL-5 = assay: Cytotoxicity against human SK-MEL-5 cells assessed as cell growth at 10 uM after 48 hrs by SRB assay; conditions: SK-MEL-5, 48 h, read-out: Activity; procedure, shortened: as §1
T47D = assay: Cytotoxicity against human T47D cells assessed as cell growth at 10 uM after 48 hrs by SRB assay; conditions: read-out: Activity; procedure, shortened: as §2
MOLT-4 = assay: Cytotoxicity against human MOLT4 cells assessed as cell growth at 10 uM after 48 hrs by SRB assay; conditions: MOLT-4, 48 h, read-out: Activity; procedure, shortened: as §1
CAKI-1 = assay: Cytotoxicity against human CAKI-1 cells assessed as cell growth at 10 uM after 48 hrs by SRB assay; conditions: CAKI-1, 48 h, read-out: Activity; procedure, shortened: as §1
CCRF-CEM = assay: Cytotoxicity against human CCRF-CEM cells assessed as cell growth at 10 uM after 48 hrs by SRB assay; conditions: read-out: Activity; procedure, shortened: as §1
[3] = Cytotoxicity against human OVCAR4 cells assessed as cell growth at 10 uM after 48 hrs by SRB assay; conditions: OVCAR-4, 48 h, read-out: Activity; procedure, shortened: as §1
SF-539 = assay: Cytotoxicity against human SF539 cells assessed as cell growth at 10 uM after 48 hrs by SRB assay; conditions: SF-539, 48 h, read-out: Activity; procedure, shortened: as §1
MCF7 = assay: Cytotoxicity against human MCF7 cells assessed as cell growth at 10 uM after 48 hrs by SRB assay; conditions: MCF7, 48 h, read-out: Activity; procedure, shortened: as §1
SNB-75 = assay: Cytotoxicity against human SNB75 cells assessed as cell growth at 10 uM after 48 hrs by SRB assay; conditions: SNB-75, 48 h, read-out: Activity; procedure, shortened: as §1
NCI-H460 = assay: Cytotoxicity against human NCI-H460 cells assessed as cell growth at 10 uM after 48 hrs by SRB assay; conditions: NCI-H460, 48 h, read-out: Activity; procedure, shortened: as §1
HOP-62 = assay: Cytotoxicity against human HOP62 cells assessed as cell growth at 10 uM after 48 hrs by SRB assay; conditions: HOP-62, 48 h, read-out: Activity; procedure, shortened: as §1
NCI-H23 = assay: Cytotoxicity against human NCI-H23 cells assessed as cell growth at 10 uM after 48 hrs by SRB assay; conditions: NCI-H23, 48 h, read-out: Activity; procedure, shortened: as §1
SN12C = assay: Cytotoxicity against human SN12C cells assessed as cell growth at 10 uM after 48 hrs by SRB assay; conditions: read-out: Activity; procedure, shortened: as §1
HOP-92 = assay: Cytotoxicity against human HOP92 cells assessed as cell growth at 10 uM after 48 hrs by SRB assay; conditions: HOP-92, 48 h, read-out: Activity; procedure, shortened: as §1
MDA-MB-435 = assay: Cytotoxicity against human MDA-MB-435 cells assessed as cell growth at 10 uM after 48 hrs by SRB assay; conditions: MDA-MB-435, 48 h, read-out: Activity; procedure, shortened: as §1
KM12 = assay: Cytotoxicity against human KM12 cells assessed as cell growth at 10 uM after 48 hrs by SRB assay; conditions: KM12, 48 h, read-out: Activity; procedure, shortened: as §1
COLO 205 = assay: Cytotoxicity against human COLO205 cells assessed as cell growth at 10 uM after 48 hrs by SRB assay; conditions: COLO 205, 48 h, read-out: Activity; procedure, shortened: as §1
LOX IMVI = assay: Cytotoxicity against human LOXIMVI cells assessed as cell growth at 10 uM after 48 hrs by SRB assay; conditions: read-out: Activity; procedure, shortened: as §1
[4] = Cytotoxicity against human NCI-ADR-RES cells assessed as cell growth at 10 uM after 48 hrs by SRB assay; conditions: read-out: Activity; procedure, shortened: as §1
HT-29 = assay: Cytotoxicity against human HT-29 cells assessed as cell growth at 10 uM after 48 hrs by SRB assay; conditions: HT-29, 48 h, read-out: Activity; procedure, shortened: as §1
SF-295 = assay: Cytotoxicity against human SF295 cells assessed as cell growth at 10 uM after 48 hrs by SRB assay; conditions: SF-295, 48 h, read-out: Activity; procedure, shortened: as §1

Structure (SMILES)	growth at 10 µM (HCT-15) [%]	growth at 10 µM (786-0) [%]	growth at 10 µM (IGROV-1) [%]	growth at 10 µM (A549) [%]	growth at 10 µM (DU-145) [%]	growth at 10 µM (RXF 393) [%]	growth at 10 µM [1] [%]	growth at 10 µM (NCI-H522) [%]	growth at 10 µM (A498) [%]	growth at 10 µM [2] [%]	growth at 10 µM (MDA-MB-231) [%]	growth at 10 µM (SK-OV-3) [%]	growth at 10 µM (SK-MEL-5) [%]	growth at 10 µM (T47D) [%]	growth at 10 µM (MOLT-4) [%]	growth at 10 µM (CAKI-1) [%]	growth at 10 µM (CCRF-CEM) [%]	growth at 10 µM [3] [%]	growth at 10 µM (SF-539) [%]	growth at 10 µM (MCF7) [%]	other results
O=C1CC(=O)N(c2cn3c(-c4ccccc4)csc3n2)N1	91.2	104	91.5	92.9	106	89.7	59.6	74.9	78.4	104	85.7	86.8	89.6	82.7	101	75.9	98.7	81.2	88.2	85.8	growth at 10 µM (SNB-75): 63.1%; growth at 10 µM (NCI-H460): 104%; growth at 10 µM (HOP-62): 85.9%; growth at 10 µM (NCI-H23): 91.5%; growth at 10 µM (SN12C): 92.2%; growth at 10 µM (HOP-92): 63.5%; growth at 10 µM (MDA-MB-435): 99.9%; growth at 10 µM (KM12): 101%; growth at 10 µM (COLO 205): 100%; growth at 10 µM (LOX IMVI): 86.9%; growth at 10 µM [4]: 94.3%; growth at 10 µM (HT-29): 104%
O=C1CN2C(c3ccc(Cl)cc3)=CSC2=N1	93.3	94	95.2	92.5	102	111	92.7	87.5	70.2	97	102	98.2	105	92.1	79.1	81.3	91.5	90.3	94.8	90.9	growth at 10 µM (SF-295): 80%; growth at 10 µM (SNB-75): 75.8%; growth at 10 µM (NCI-H460): 106%; growth at 10 µM (HOP-62): 107%; growth at 10 µM (NCI-H23): 104%; growth at 10 µM (SN12C): 94.9%; growth at 10 µM (HOP-92): 111%; growth at 10 µM (MDA-MB-435): 87.8%; growth at 10 µM (KM12): 100%; growth at 10 µM (COLO 205): 108%; growth at 10 µM (LOX IMVI): 98.9%; growth at 10 µM [4]: 102%; growth at 10 µM (HT-29): 88.4%
O=C1CN2C(c3ccccc3)=CSC2=N1	95.9	104	104	98.3	112	102	61.3	94.3	111	113	96.7	89.5	99.8	84.4	95.4	78.7	96.3	97.7	97.5	88.5	growth at 10 µM (SNB-75): 61%; growth at 10 µM (NCI-H460): 105%; growth at 10 µM (HOP-62): 93.6%; growth at 10 µM (NCI-H23): 94.9%; growth at 10 µM (SN12C): 91.5%; growth at 10 µM (HOP-92): 78%; growth at 10 µM (MDA-MB-435): 95.1%; growth at 10 µM (KM12): 111%; growth at 10 µM (COLO 205): 102%; growth at 10 µM (LOX IMVI): 89.4%; growth at 10 µM [4]: 99.6%; growth at 10 µM (HT-29): 109%
Cc1ccc(-c2csc3nc(N4NC(=O)CC4=O)cn23)cc1	100	103	105	102	118	101	74.7	95.9	98	108	104	101	95.9	85.7	90.3	90.1	95.6	99.1	101	93.9	growth at 10 µM (SF-295): 91.2%; growth at 10 µM (SNB-75): 73.3%; growth at 10 µM (NCI-H460): 111%; growth at 10 µM (HOP-62): 105%; growth at 10 µM (NCI-H23): 96.9%; growth at 10 µM (SN12C): 104%; growth at 10 µM (HOP-92): 75.1%; growth at 10 µM (MDA-MB-435): 90%; growth at 10 µM (KM12): 115%; growth at 10 µM (COLO 205): 107%; growth at 10 µM (LOX IMVI): 96.9%; growth at 10 µM [4]: 108%; growth at 10 µM (HT-29): 111%
O=C1CC(=O)N(c2cn3c(-c4ccc(Cl)cc4)csc3n2)N1	92.9	96.4	117	88.9	105	112	111	74.1	75.2	115	107	103	99.7	87.3	79	78.9	89.5	87.4	101	89	growth at 10 µM (SF-295): 84.4%; growth at 10 µM (SNB-75): 74.2%; growth at 10 µM (NCI-H460): 104%; growth at 10 µM (HOP-62): 104%; growth at 10 µM (NCI-H23): 97.8%; growth at 10 µM (SN12C): 88.4%; growth at 10 µM (HOP-92): 99.4%; growth at 10 µM (MDA-MB-435): 93.7%; growth at 10 µM (KM12): 106%; growth at 10 µM (COLO 205): 101%; growth at 10 µM (LOX IMVI): 96.5%; growth at 10 µM [4]: 99.3%; growth at 10 µM (HT-29): 91.3%
CC1=NN(c2cn3c(-c4ccc(C)cc4)csc3n2)C(=O)C1	103	101	101	98.3	113	95.9	71.6	88.9	99.2	124	79	95.5	90	80.6	78.9	84.5	94	99.9	102	91.8	growth at 10 µM (SNB-75): 79.1%; growth at 10 µM (NCI-H460): 105%; growth at 10 µM (HOP-62): 99.2%; growth at 10 µM (NCI-H23): 95.5%; growth at 10 µM (SN12C): 96.4%; growth at 10 µM (HOP-92): 65.5%; growth at 10 µM (MDA-MB-435): 83.6%; growth at 10 µM (KM12): 104%; growth at 10 µM (COLO 205): 106%; growth at 10 µM (LOX IMVI): 93%; growth at 10 µM [4]: 99.3%; growth at 10 µM (HT-29): 118%
